Data published in article PMC5120626 (Dermatology and Therapy, 2016).

How the values were obtained:
[1] = Stability in phosphate buffer; assay type: physicochemical; settings: phosphate buffer pH 7.4, 37 °C
[2] = test system: Neutrophil granulocytes; experiment: Neutrophil granulocyte respiratory burst; assay type: cell-based; settings: relative to ingenol disoxate
Procedure, shortened: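 Human neutrophils isolated from buffy coats by sedimentation, Lymphoprep density centrifugation and erythrocyte lysis. Plated at 2.5 × 10^5 cells/well in HBSS with Ca2+/Mg2+, 0.1% BSA and 5 mM glucose. Titrated test compound premixed with 10 µM hydroethidine for 40 min at ambient temperature; fluorescence ex 485/em 579 nm.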

[3] = test system: IL-8 release from primary epidermal keratinocytes; experiment: Keratinocyte IL-8 release; assay type: cell-based, human; settings: relative to ingenol disoxate
Procedure, shortened: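 Primary adult human epidermal keratinocytes seeded at 1 × 10^4 cells/well in serum-free EpiLife with HKGS, overnight at 37 °C. Titrated test compound applied for 6 h. Secreted IL-8 measured by MSD 4-spot plates or HTRF. The EC50 is the concentration giving 50% of the maximum reached by a reference ingenol ester, from four experiments.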

[4] = test system: keratinocyte differentiation markers (INVL, TGM1, FLG, LOR) in primary human epidermal keratinocytes; experiment: Real-time quantitative PCR of keratinocyte differentiation markers; assay type: cell-based
Procedure, shortened: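 Primary human epidermal keratinocytes in low-calcium EpiLife (0.06 mM CaCl2) were given 100 nM test compound for 72 h, with or without 500 nM bisindolylmaleimide I for 30 min beforehand. High-calcium medium (1.8 mM) served as the differentiation reference. KRT1, KRT10, INVL, TGM1, FLG and LOR measured by qPCR, normalised to PPIA, RPLP0, GAPDH and TBP and expressed relative to vehicle. Two donors.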

[5] = Skin penetration in a Franz chamber diffusion set-up; assay type: in vitro ADME, human; settings: 21 h
Procedure, shortened: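 Full-thickness human abdominal skin in vertical Franz cells (2 cm orifice, nine cells per treatment) at 32 °C, with stirred EpiLife plus keratinocyte supplement as receptor. 0.1% w/v hydroalcoholic gel applied for 21 h. Surface excess removed, stratum corneum tape-stripped 12 times, then epidermis and dermis heat-separated and quantified. LOQ 3 ng/biopsy; Mann–Whitney comparison.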

[6] = test system: UV-induced skin tumors; experiment: UV-induced skin cancer mouse model; assay type: in vivo; settings: two consecutive days
[7] = test system: primary epidermal keratinocytes; experiment: Keratinocyte viability and caspase 3/7 activation; assay type: cell-based, human; settings: growth-arresting concentrations (100 nM and above); 72 h
[8] = Local skin reaction in guinea pigs; assay type: in vivo, guinea pig; settings: single topical application, 0.015% and 0.05% gel; hairless guinea pigs
Procedure, shortened: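 Seven female IAF hairless guinea pigs (Crl:HA-Hr Hr) received 10 µL of 0.015% or 0.05% gel, or vehicle, on five 2 cm2 flank fields, one condition per field. LSR was scored daily for up to 4 days as a composite of edema, erythema, ulceration and subcutaneous bleeding. Four animals were killed at 24 h for 4 mm punch biopsies and H&E sections.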

[9] = test system: primary epidermal keratinocytes; experiment: Keratinocyte proliferation; assay type: cell-based, human; settings: concentrations from 100 nM to 10 µM; 72 h
Procedure, shortened: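 Primary adult human epidermal keratinocytes (log phase) at 4 × 10^3 cells/well in serum-free EpiLife with HKGS, overnight at 37 °C. Exposed to titrated test compound for 72 h. Proliferation read as DNA content with CyQUANT Direct stain. Percent inhibition normalised to 1 µM geldanamycin.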

[10] = First tier chemical stability assessment in aqueous buffer; assay type: physicochemical; settings: aqueous buffer pH 7.4; 16 h, room temperature
[11] = test system: B16 melanoma; experiment: B16 melanoma mouse model; assay type: in vivo; settings: 0.1% in hydroalcoholic gel, topical, two consecutive days; at 3 months
Procedure, shortened: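 Female C57BL/6J mice aged 8–10 weeks received 5 × 10^5 B16 cells intradermally in the flank. Once nodules were visible, tumours were measured by caliper (volume […]) and mice split into cohorts of 8–10 with equal volumes. Treatment was topical, 20 µL of 0.1% hydroalcoholic gel on two consecutive days. The endpoint was a tumour above 250 mm3 or ulceration.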

[12] = Stability in hydroalcoholic gel; assay type: physicochemical; settings: for Largest single impurity (5-isomer re-arrangement product): 0.05% w/v gel, 25 °C/60%RH
Procedure, shortened: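 Hydroalcoholic gel at pH 2.8 in citrate buffer, containing benzyl alcohol and isopropanol. For assay, 0.4 g gel was dispersed in 0.1% phosphoric acid/acetonitrile 50:50 and diluted to 10.0 mL. Reverse-phase UHPLC on an HSS C18 column with a 50–95% acetonitrile gradient and UV at 220 nm, against an external reference standard. Run in duplicate.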

[13] = Distribution coefficient; assay type: physicochemical; settings: octanol/citrate buffer, pH 3
[14] = cited from earlier work

SMILES: CCc1noc(CC)c1C(=O)OCC1=CC2C(=O)C3(C=C(C)C(O)C3(O)C1O)C(C)CC1C2C1(C)C (stereo not shown) [compound 9, Ingenol-20-(3,5-Diethylisoxazole-4-Carboxylate)]
- stability over time ([1]; 24 h): did not change over time
- fold less potent in neutrophil activation assay [2]: at least 150 fold
- fold less potent in IL-8 release assay [3]: at least 150 fold

SMILES: CCc1noc(CC)c1C(=O)OC1C(CO)=CC2C(=O)C3(C=C(C)C(O)C13O)C(C)CC1C2C1(C)C (stereo not shown) [compound 8, Ingenol-5-(3,5-Diethylisoxazole-4-Carboxylate)]
- 20-isomer in equilibrated mixture [1]: 86–88%
- fold less potent in neutrophil activation assay [2]: ~56 fold
- fold less potent in IL-8 release assay [3]: approximately tenfold

SMILES: CN(C)CCCn1cc(C2=C(c3c[nH]c4ccccc34)C(=O)NC2=O)c2ccccc21 [bisindolylmaleimide-1, bisindolylmaleimide I]
- effect of pretreatment on marker induction by ingenol derivatives ([4]; 500 nM, 30 min pre-incubation before 100 nM ingenol derivatives): abolished

SMILES: C/C=C(/C)C(=O)O[C@H]1C(C)=C[C@]23C(=O)[C@@H](C=C(CO)[C@@H](O)[C@]12O)[C@H]1[C@@H](C[C@H]3C)C1(C)C [Ingenol mebutate, Ingenol 3-Angelate]
- epidermal relative to dermal concentration ([5]; 0.1% gel): more than 100 fold
- Dermal exposure level ([5]; 0.1% in hydroalcoholic gel, topical): 364 ± 64 nM
- epidermal concentration level ([5]; 0.1% in hydroalcoholic gel, topical, stratum corneum removed): 100 µM
- antitumor effect ([6]; 0.05% gel): slightly weaker effect
- antitumor effect ([6]; 0.1% gel): comparable effect
- tumor clearance ([6]; topical gel, SKH1 mice, largely maintained 5 weeks post treatment): more than 50%
- cytotoxicity or apoptosis (viability, caspase 3/7) [7]: No signs of cytotoxicity or apoptosis
- transcription of intermediate (INVL) and late (TGM1, FLG, LOR) keratinocyte differentiation markers ([4]; 100 nM, 72 h, low calcium medium): stimulated transcription
- local skin reaction (LSR) [8]: robust LSR response
- time of peak local skin reaction [8]: 24 h
- growth inhibition [9]: Total growth inhibition without obvious signs of toxicity
- compound recovered [10]: 60%
- animals remaining tumor free (overall tumor free survival) [11]: 45%
- decrease of concentration ([12]; 0.05% gel, after 6 months storage at 25 °C/60%RH): 8.0 % of label claim
- Largest single impurity (5-isomer re-arrangement product) ([12]; 6 months): 5.1 area %
- Largest single impurity (5-isomer re-arrangement product) ([12]; Start): 0.2 area %
- logD at 24 h [13]: 3.5

SMILES: CC1=C[C@]23C(=O)[C@@H](C=C(CO)[C@@H](O)[C@]2(O)[C@H]1O)[C@H]1[C@@H](C[C@H]3C)C1(C)C [Ingenol]
- biological activity [14]: lacks biological activity
